Tests used:
[1] = system: Staphylococcus aureus; experiment: Antibacterial activity against Staphylococcus aureus ARC516 infected in CD1 mouse neutropenic thigh infection model assessed as 1 log reduction in colony forming unit per […] at 20 mg/kg, ip qd administered 2 hrs post-infection measured 24 hrs post-treatment relative to vehicle treated control; type: functional; conditions: route intraperitoneal
Procedure, shortened: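 Mice rendered neutropenic with ip cyclophosphamide (150 mg/kg 4 days and 100 mg/kg 1 day before infection), then infected with MSSA ARC516 at a target 5 × 10⁵ cfu/thigh. Groups of five dosed ip once daily from 2 h post-infection; vehicle group of five. At 24 h after treatment start, thighs homogenized and plated on tryptic soy agar, 37 °C overnight, cfu counted.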

[2] = system: Mus musculus; experiment: AUC (infinity) in Staphylococcus aureus ARC516 infected in CD1 mouse neutropenic thigh infection model at 20 mg/kg, ip qd by LC-MS/MS analysis; type: ADME, organism-based; design: time infinity, dose 20 mg/kg, route intraperitoneal; conditions: in vivo
Procedure, shortened: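 Exposure in neutropenic CD-1 mice thigh-infected with S. aureus ARC516 (target 5 × 10⁵ cfu/thigh), dosed ip once daily from 2 h post-infection. Groups of three killed at timed intervals; blood taken by cardiac puncture. Plasma drug measured by LC-MS/MS; parameters from a noncompartmental model.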

AUC [2]: 2.5 µg/h/mL
SMILES: C[C@H]1COc2c(N3CCN(C)CC3)c(F)cc3c(=O)c(C(=O)O)cn1c23.C[C@H]1COc2c(N3CCN(C)CC3)c(F)cc3c(=O)c(C(=O)O)cn1c23.O [LEVOFLOXACIN]
FC [1]: 1.46

Source: ChEMBL document CHEMBL1914454, “Novel N-linked aminopiperidine inhibitors of bacterial topoisomerase type II: broad-spectrum antibacterial agents with reduced hERG activity” (J Med Chem, 2011)
